ChEMBL document CHEMBL1154767, “Reversal agent and linker variants of reversed chloroquines: activities against Plasmodium falciparum” (J Med Chem, 2010)

Assays:
Plasmodium falciparum [1] = assay: Antimalarial activity against chloroquine-sensitive Plasmodium falciparum D6 after 72 hrs by fluorescence based method; format: functional, organism-based; settings: D6, 72 h
How it was run: (§1)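 Asynchronous parasite cultures diluted with uninfected erythrocytes in RPMI-1640 plus 0.5% Albumax II to 0.2% parasitemia, 2% hematocrit. Drugs diluted from 10 mM DMSO stock, final 0 to 10^-4 M, triplicate wells. After 72 h under standard culture conditions, read by SYBR Green I fluorescence (ex 497, em 520 nm). IC50 from nonlinear regression of fluorescence vs log[drug].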

Plasmodium falciparum [2] = assay: Antimalarial activity against chloroquine-resistant Plasmodium falciparum Dd2 after 72 hrs by fluorescence based method; format: functional, organism-based; settings: Dd2, 72 h; how it was run: as §1
[3] = Therapeutic index, ratio of IC50 for C57B1/6J mice (Mus musculus) splenic lymphocyte to IC50 for chloroquine-resistant Plasmodium falciparum Dd2; settings: read-out: TI
[4] = Therapeutic index, ratio of IC50 for C57B1/6J mice (Mus musculus) splenic lymphocyte to IC50 for chloroquine-sensitive Plasmodium falciparum D6; settings: read-out: TI

SMILES | IC50 (Plasmodium falciparum [1]) | IC50 (Plasmodium falciparum [2]) | selectivity ratio [3] | selectivity ratio [4]
Clc1ccc2c(NCCN(CCN(Cc3ccccc3)Cc3ccccc3)CCN(Cc3ccccc3)Cc3ccccc3)ccnc2c1 | 2 nM | 5 nM |  | 
Clc1ccc2c(N3CCN(CCN(Cc4ccccc4)Cc4ccccc4)CC3)ccnc2c1 | 52 nM | 115 nM |  | 
O=C(CNCCNc1ccnc2cc(Cl)ccc12)N(c1ccccc1)c1ccccc1 | 5 nM | 13 nM | 4800 | 12000
Clc1ccc2c(NCCCNCCN(Cc3ccccc3)Cc3ccccc3)ccnc2c1 | 2 nM | 6 nM |  | 
Clc1ccc2c(NCCCNCCN(c3ccccc3)c3ccccc3)ccnc2c1 | 26 nM | 27 nM |  | 
Clc1ccc2c(NCCCNCCCN(Cc3ccccc3)Cc3ccccc3)ccnc2c1 | 23 nM | 34 nM |  | 
O=C(CN1CCN(c2ccnc3cc(Cl)ccc23)CC1)N(c1ccccc1)c1ccccc1 | 49 nM | 101 nM |  | 
Clc1ccc2c(NCCNCCN(Cc3ccccc3)Cc3ccccc3)ccnc2c1 | 10 nM | 16 nM |  | 
CN(CCCNc1ccnc2cc(Cl)ccc12)CCCN1c2ccccc2CCc2ccccc21 | 3 nM | 5 nM |  | 
O=C(CNCCNc1ccnc2cc(Cl)ccc12)N(Cc1ccccc1)Cc1ccccc1 | 14 nM | 16 nM |  | 
Clc1ccc2c(NCCCNCCCCN(Cc3ccccc3)Cc3ccccc3)ccnc2c1 | 8 nM | 11 nM |  | 
Clc1ccc2c(NCCNCCCN(Cc3ccccc3)Cc3ccccc3)ccnc2c1 | 7 nM | 16 nM |  | 
O=C(CN(CCNc1ccnc2cc(Cl)ccc12)CC(=O)N(c1ccccc1)c1ccccc1)N(c1ccccc1)c1ccccc1 | 30 nM | 52 nM |  | 
